Converted amounts (≈) assume the structure as drawn. The source made the active and inactive calls. No cut-off for these calls is given here.
Key:
HUVEC [1] = experiment: Antiinflammatory activity against TNF-alpha-induced ICAM1 protein expression in HUVEC at maximum tolerated dose pretreated for 2 hrs before TNFalpha challenge measured after 16 hrs by whole cell ELISA; type: functional, Homo sapiens
In short: (§1)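 Primary umbilical cord endothelial cells were pre-incubated 2 h with or without compound, then TNF-α (10 ng/mL) for 16 h (ICAM-1, VCAM-1) or 4 h (E-selectin). Whole-cell ELISA: glutaraldehyde fixation, milk block, primary antibody overnight at 4 °C, peroxidase secondary, OPD substrate, A490. IC50 read from %inhibition vs log concentration plots of three independent experiments. Single-level values were taken at the highest concentration giving >95% viability (MTT, 24 h).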

[2] = Cytotoxicity against HUVEC assessed as maximum tolerated dose for >95% cell viability after 24 hrs by MTT assay; type: cell-based; conditions: human, HUVEC cells; read-out: MTD
In short: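 Primary human umbilical vein endothelial cells (mild trypsinization), grown in M-199 with 15% heat-inactivated FCS, endothelial cell growth factor and heparin, 5% CO2. Cells attached overnight, then exposed to compounds or DMSO (0.25%) for 24 h; MTT (5 mg/mL in PBS) 4 h, formazan dissolved in DMSO, absorbance 570 nm. Also checked by trypan blue exclusion. Value is highest concentration giving >95% viability; ≥3 experiments in triplicate.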

HUVEC [3] = experiment: Antiinflammatory activity against TNF-alpha-induced ICAM1 protein expression in HUVEC pretreated for 2 hrs before TNFalpha challenge measured after 16 hrs by whole cell ELISA; type: functional, cell-based; conditions: Homo sapiens; in short: as §1
HUVEC [4] = experiment: Antiinflammatory activity against LPS-induced E-selectin protein expression in HUVEC at 2.5 to 20 ug/ml pretreated for 2 hrs before LPS challenge measured after 4 hrs by whole cell ELISA; type: functional, cell-based; conditions: Homo sapiens
In short: (§2)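 Primary human umbilical cord endothelial cells (isolated by mild trypsinization, grown in M-199 with 15% heat-inactivated FCS, endothelial cell growth factor, heparin) pre-incubated 2 h with compound, then LPS ([…]) for 4 h (E-selectin) or 16 h (VCAM-1). Cells fixed with 1.0% glutaraldehyde, blocked with 3.0% milk, primary antibody overnight at 4 °C, peroxidase secondary, o-phenylenediamine substrate at pH 4.5, absorbance 490 nm.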

HUVEC [5] = experiment: Antiinflammatory activity against TNF-alpha-induced VCAM-1 protein expression in HUVEC at 20 ug/ml pretreated for 2 hrs before TNFalpha challenge measured after 16 hrs by flow cytometry; type: functional; conditions: Homo sapiens
In short: (§3)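 Endothelial cells were treated ±compound ([…]) for 2 h, then TNF-α (10 ng/mL). E-selectin was read at 4 h, ICAM-1 and VCAM-1 at 16 h. Cells were dislodged, stained with specific or control IgG antibody (30 min, 4 °C) and then FITC anti-mouse IgG. Autofluorescence was subtracted and mean fluorescence intensity taken from three independent experiments.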

HUVEC [6] = experiment: Antiinflammatory activity against TNF-alpha-induced neutrophil adhesion in HUVEC at 2.5 to 20 ug/ml pretreated for 2 hrs before TNFalpha challenge measured after 6 hrs by calorimetric analysis; type: functional, Homo sapiens
In short: (§4)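 A confluent endothelial monolayer was pretreated ±compound for 2 h, then given TNF-α (10 ng/mL) for 6 h. Neutrophils from healthy donor blood (dextran sedimentation, Ficoll-Hypaque, hypotonic RBC lysis; 6 × 10^4/well) were added for 1 h at 37 °C under static conditions. After washing, bound cells were detected with OPD/CTAB/aminotriazole substrate at A490. Mean ± SD of 3 independent experiments.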

HUVEC [7] = experiment: Antiinflammatory activity against TNF-alpha-induced neutrophil adhesion in HUVEC pretreated for 2 hrs before TNFalpha challenge measured after 6 hrs by calorimetric analysis; type: functional, cell-based; conditions: Homo sapiens; in short: as §4
HUVEC [8] = experiment: Antiinflammatory activity against TNF-alpha-induced VCAM-1 protein expression in HUVEC pretreated for 2 hrs before TNFalpha challenge measured after 16 hrs by whole cell ELISA; type: functional, cell-based; conditions: Homo sapiens; in short: as §1
HUVEC [9] = experiment: Antiinflammatory activity against LPS-induced VCAM-1 protein expression in HUVEC pretreated for 2 hrs before LPS challenge measured after 16 hrs by whole cell ELISA; type: functional, cell-based; conditions: Homo sapiens; in short: as §2
HUVEC [10] = experiment: Antiinflammatory activity against TNF-alpha-induced E-selectin protein expression in HUVEC at 20 ug/ml pretreated for 2 hrs before TNFalpha challenge measured after 4 hrs by flow cytometry; type: functional; conditions: Homo sapiens; in short: as §3
[11] = Antiinflammatory activity against TNF-alpha-induced VCAM-1 protein expression in HUVEC by ELISA
HUVEC [12] = experiment: Antiinflammatory activity against TNF-alpha-induced E-selectin protein expression in HUVEC at 2.5 to 20 ug/ml pretreated for 2 hrs before TNFalpha challenge measured after 4 hrs by whole cell ELISA; type: functional, cell-based; conditions: Homo sapiens; in short: as §1
HUVEC [13] = experiment: Antiinflammatory activity against TNF-alpha-induced ICAM1 protein expression in HUVEC at 20 ug/ml pretreated for 2 hrs before TNFalpha challenge measured after 16 hrs by flow cytometry; type: functional; conditions: Homo sapiens; in short: as §3

SMILES	inhibition (INH) (HUVEC [1])	MNTC at 24 h [2]	IC50 (HUVEC [3])	further results
COc1cc(/C=C/C(=O)Sc2ccccc2)cc(OC)c1OC	85%	50 µg/mL	30 mg/L (≈ 90.8 µM)	
O=C(/C=C/c1ccccc1)OCc1ccccc1 [BENZYL CINNAMATE]	50%	70 µg/mL	70 mg/L (≈ 294 µM)	
CCSC(=O)CCc1cc(OC)c(OC)c(OC)c1	50%	60 µg/mL	60 mg/L (≈ 211 µM)	
COc1ccc(OC)c(/C=C/C(=O)OC(C)C)c1	35%	120 µg/mL		
CCCOC(=O)/C=C/c1ccccc1 [PROPYL CINNAMATE]	70%	140 µg/mL	100 mg/L (≈ 526 µM)	
COc1cc(/C=C/C(=O)OC(C)C)cc(OC)c1OC	80%	65 µg/mL	45 mg/L (≈ 161 µM)	
CCOC(=O)CCc1cc(OC)c(OC)c(OC)c1	50%	110 µg/mL	110 mg/L (≈ 410 µM)	
CCCCCCCCOC(=O)/C=C/c1ccccc1 [OCTYL CINNAMATE]	35%	70 µg/mL		
CCOC(=S)/C=C/c1cc(OC)c(OC)c(OC)c1	95%	20 µg/mL	10 mg/L (≈ 35.4 µM)	inhibition (HUVEC [4]): Active; inhibition (HUVEC [3]): Dose-dependent effect; inhibition at 20 µg/mL (HUVEC [5]): > 95%; inhibition (INH) (HUVEC [6]): >95%; inhibition (HUVEC [7]): Dose-dependent effect; inhibition (HUVEC [8]): Dose-dependent effect; inhibition (HUVEC [9]): Active; inhibition at 20 µg/mL (HUVEC [10]): > 95%; IC50 [11]: 0.04 mM; inhibition (HUVEC [12]): Active; inhibition at 20 µg/mL (HUVEC [13]): > 95%
O=C(/C=C/c1ccccc1)Sc1ccccc1 [PHENYL THIOCINNAMATE]	65%	70 µg/mL	55 mg/L (≈ 229 µM)	
CC(=O)Oc1ccccc1C(=O)O [ASPIRIN]				IC50 [11]: 6 mM
CCCOC(=O)CCc1ccc(OC)c(OC)c1	55%	100 µg/mL	90 mg/L (≈ 357 µM)	
COc1cc(/C=C/C(=O)SCc2ccccc2)cc(OC)c1OC	75%	40 µg/mL	20 mg/L (≈ 58.1 µM)	
COc1cc(CCC(=O)OC(C)C)cc(OC)c1OC	40%	65 µg/mL		
CCCSC(=O)/C=C/c1cc(OC)c(OC)c(OC)c1	50%	70 µg/mL	70 mg/L (≈ 236 µM)	
CCCOC(=O)/C=C/c1cc(OC)ccc1OC	55%	120 µg/mL	110 mg/L (≈ 439 µM)	
COc1cc(/C=C/C(=O)Oc2ccccc2)cc(OC)c1OC	40%	45 µg/mL		
CCCOC(=O)/C=C/c1cc(OC)c(OC)c(OC)c1	62%	120 µg/mL	100 mg/L (≈ 357 µM)	
CCCCCCCCSC(=O)/C=C/c1ccccc1 [OCTYL THIOCINNAMATE]	45%	60 µg/mL		
CCSC(=O)/C=C/c1cc(OC)ccc1OC	70%	50 µg/mL	35 mg/L (≈ 139 µM)	
CCCCOC(=S)/C=C/c1ccccc1 [BUTYL THIONOCINNAMATE]	70%	85 µg/mL	55 mg/L (≈ 250 µM)	
CCCOC(=O)CCc1cc(OC)c(OC)c(OC)c1	62%	120 µg/mL	110 mg/L (≈ 390 µM)	
